Assay results as given in the array DNA melting data of Ke et al. (doi:10.1101/2024.01.08.574731).

Key:
[1] = folding enthalpy; higher = less favourable; fluorescence melt of hairpins on a sequencing array, two-state fit; settings: sodium 0.088 M
Procedure, shortened: (§1)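 Melting temperature and folding enthalpy were derived from bootstrapped two-state fits. The fitted temperatures were raised by 9.35 °C to agree with UV melts, and four replicates were combined by inverse variance. The underlying data were Cy3 fluorescence images of library hairpins, with annealed Cy3 and quencher oligos, on a sequenced MiSeq flow cell in 50 mM Na-HEPES pH 8.0, 25 mM NaCl, taken in 2.5 °C steps up to 60 °C, normalised to pre-quench Cy3 and to control constructs.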

[2] = melting temperature; fluorescence melt of hairpins on a sequencing array, two-state fit, raised by 9.35 °C to match UV melts; settings: sodium 0.088 M
Procedure, shortened: as §1

Row | Sequence | folding enthalpy [1] | Tm [2]
1 | GATCAGGCAACTGATC ((((((....)))))) | -37.6 kcal/mol | 60.6 °C
2 | GATCAGGCCCTGATC ((((((...)))))) | -33.9 kcal/mol | 50.1 °C
3 | GATCAGGCCGCTGATC ((((((....)))))) | -41.3 kcal/mol | 51.8 °C
4 | GATCAGGCGACTGATC ((((((....)))))) | -36.8 kcal/mol | 56.4 °C
5 | GATCAGGCGCTGATC ((((((...)))))) | -33.8 kcal/mol | 47.9 °C
6 | GATCAGGGAAACCTGACC (.(((((....))))).) | -17.2 kcal/mol | 36.3 °C
7 | GATCAGGGAAACCTGGTC ((.((((....)))).)) | -29.2 kcal/mol | 47.4 °C
8 | GATCAGGGCTCTGATC ((((((....)))))) | -38.8 kcal/mol | 55.1 °C
9 | GATCAGGGGACTGATC ((((((....)))))) | -32.5 kcal/mol | 53.8 °C
10 | GATCAGGTAACTGATC ((((((....)))))) | -39.9 kcal/mol | 57.1 °C
11 | GATCAGGTAGCTGATC ((((((....)))))) | -39.7 kcal/mol | 53.4 °C
12 | GATCAGGTCCCTGATC ((((((....)))))) | -39 kcal/mol | 54.6 °C
13 | GATCAGGTGCTGATC ((((((...)))))) | -39 kcal/mol | 48.6 °C
14 | GATCAGTATTCTGATC ((((((....)))))) | -39.1 kcal/mol | 51 °C
15 | GATCAGTCAACTGATC ((((((....)))))) | -37.6 kcal/mol | 50.9 °C
16 | GATCAGTCCACTGATC ((((((....)))))) | -37.6 kcal/mol | 54.3 °C
17 | GATCAGTCGTCTGATC ((((((....)))))) | -36.5 kcal/mol | 52.3 °C
18 | GATCAGTCTCTGATC ((((((...)))))) | -40.3 kcal/mol | 50.7 °C
19 | GATCAGTCTGCTGATC ((((((....)))))) | -41.6 kcal/mol | 52.7 °C
20 | GATCAGTGACTGATC ((((((...)))))) | -26.2 kcal/mol | 48.7 °C
21 | GATCAGTGCCTGATC ((((((...)))))) | -22.5 kcal/mol | 49 °C
22 | GATCAGTGGCCTGATC ((((((....)))))) | -36 kcal/mol | 50.6 °C
23 | GATCAGTGGTCTGATC ((((((....)))))) | -35.7 kcal/mol | 51.6 °C
24 | GATCAGTGTCCTGATC ((((((....)))))) | -36.2 kcal/mol | 49.6 °C

Row | Sequence | folding enthalpy [1] | Tm [2]
25 | GATCAGTGTCTGATC ((((((...)))))) | -34.8 kcal/mol | 50 °C
26 | GATCAGTTCGCTGATC ((((((....)))))) | -44.9 kcal/mol | 54.1 °C
27 | GATCAGTTTCCTGATC ((((((....)))))) | -35 kcal/mol | 50.9 °C
28 | GATCAGTTTGCTGATC ((((((....)))))) | -44.1 kcal/mol | 53.8 °C
29 | GATCATAAACATGATC ((((((....)))))) | -31 kcal/mol | 43.1 °C
30 | GATCATAACATGATC ((((((...)))))) | -37 kcal/mol | 50.3 °C
31 | GATCATAACTATGATC ((((((....)))))) | -35.8 kcal/mol | 48 °C
32 | GATCATACATATGATC ((((((....)))))) | -40.7 kcal/mol | 47.7 °C
33 | GATCATACGAATGATC ((((((....)))))) | -34.4 kcal/mol | 44.7 °C
34 | GATCATACGATGATC ((((((...)))))) | -29.4 kcal/mol | 46.9 °C
35 | GATCATACTAATGATC ((((((....)))))) | -34.9 kcal/mol | 46.8 °C
36 | GATCATAGAGATGATC ((((((....)))))) | -30.1 kcal/mol | 44.5 °C
37 | GATCATAGCATGATC ((((((...)))))) | -37 kcal/mol | 49.9 °C
38 | GATCATATAATGATC ((((((...)))))) | -31.6 kcal/mol | 49 °C
39 | GATCATATTTATGATC ((((((....)))))) | -41.2 kcal/mol | 50.3 °C
40 | GATCATCAATATGATC ((((((....)))))) | -35 kcal/mol | 45 °C
41 | GATCATCAGAATGATC ((((((....)))))) | -22.6 kcal/mol | 46.9 °C
42 | GATCATCAGTATGATC ((((((....)))))) | -29.4 kcal/mol | 45.8 °C
43 | GATCATCATGATGATC ((((((....)))))) | -38 kcal/mol | 53.8 °C
44 | GATCATCCAATGATC ((((((...)))))) | -31.4 kcal/mol | 46.9 °C
45 | GATCATCCCATGATC ((((((...)))))) | -38.4 kcal/mol | 50.4 °C
46 | GATCATCCCGATGATC ((((((....)))))) | -51.9 kcal/mol | 52.1 °C
47 | GATCATCCGGATGATC ((((((....)))))) | -52.5 kcal/mol | 54.8 °C
48 | GATCATCGATATGATC ((((((....)))))) | -29.4 kcal/mol | 45.3 °C

Row | Sequence | folding enthalpy [1] | Tm [2]
49 | GATCATCGCAATGATC ((((((....)))))) | -39.1 kcal/mol | 48.3 °C
50 | GATCATCGGAATGATC ((((((....)))))) | -38.9 kcal/mol | 45.8 °C
51 | GATCATCGTTATGATC ((((((....)))))) | -32.4 kcal/mol | 47.2 °C
52 | GATCATCTAATGATC ((((((...)))))) | -34.5 kcal/mol | 47.2 °C
53 | GATCATCTATATGATC ((((((....)))))) | -36.2 kcal/mol | 47.9 °C
54 | GATCATCTCATGATC ((((((...)))))) | -37.7 kcal/mol | 50 °C
55 | GATCATCTCCATGATC ((((((....)))))) | -32.9 kcal/mol | 46.8 °C
56 | GATCATCTCGATGATC ((((((....)))))) | -50.6 kcal/mol | 54.6 °C
57 | GATCATCTTCATGATC ((((((....)))))) | -37.2 kcal/mol | 47.3 °C
58 | GATCATCTTGATGATC ((((((....)))))) | -43.4 kcal/mol | 57.2 °C
59 | GATCATGAAGATGATC ((((((....)))))) | -34.9 kcal/mol | 50.3 °C
60 | GATCATGAGAATGATC ((((((....)))))) | -36.5 kcal/mol | 49.7 °C
61 | GATCATGAGTATGATC ((((((....)))))) | -31.1 kcal/mol | 46.7 °C
62 | GATCATGCTGATGATC ((((((....)))))) | -38.5 kcal/mol | 47.3 °C
63 | GATCATGGAAACATGACC (.(((((....))))).) | -17.4 kcal/mol | 36.1 °C
64 | GATCATGGAATGATC ((((((...)))))) | -39.3 kcal/mol | 56.5 °C
65 | GATCATGGAGATGATC ((((((....)))))) | -37.5 kcal/mol | 49.7 °C
66 | GATCATGGGAATGATC ((((((....)))))) | -36.8 kcal/mol | 51.8 °C
67 | GATCATGGGTATGATC ((((((....)))))) | -34.6 kcal/mol | 46.7 °C
68 | GATCATGTGATGATC ((((((...)))))) | -31.4 kcal/mol | 47.2 °C
69 | GATCATGTTCATGATC ((((((....)))))) | -43.1 kcal/mol | 52.5 °C
70 | GATCATTAAAATGATC ((((((....)))))) | -29.5 kcal/mol | 45.2 °C
71 | GATCATTACATGATC ((((((...)))))) | -33.8 kcal/mol | 50.2 °C
72 | GATCATTACCATGATC ((((((....)))))) | -35.3 kcal/mol | 46.8 °C
